Data reported in ChEMBL document CHEMBL1154067, “Antiviral and cytotoxic activities of aminoarylazo compounds and aryltriazene derivatives” (Bioorg Med Chem, 2009).
Activity calls are given as the source filed them.

How the values were obtained:
[1] = (§1) Cytotoxicity against african green monkey Vero 76 cells by crystal violet staining; assay type: cell-based; conditions: chlorocebus sabaeus, Vero 76 cells
Procedure, shortened: (§2)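 Mock-infected Vero 76 seeded at 4 × 10^5 cells/mL, run in parallel with plaque assays, with or without serial compound dilutions. Cell number of monolayers determined by crystal violet staining. CC50 = concentration reducing viable cell number 50%.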

[2] = tested on: Bovine viral diarrhea virus 1; assay: Antiviral activity against Bovine viral diarrhea virus infected in MDBK cells assessed as inhibition of virus-induced cytopathicity after 3 to 4 days by MTT assay; assay type: functional, organism-based; conditions: Bovine viral diarrhea virus isolates and strains
Coxsackievirus B2 = assay: Antiviral activity against Coxsackie virus type B2 virus infected in african green monkey Vero-76 cells after 3 days by plaque reduction assay; assay type: functional, organism-based; conditions: Enterovirus B, Vero 76, 72 h
Procedure, shortened: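 Vero 76 cells seeded at 2 × 10^5 cells/well, grown overnight to confluence at 37 °C in 5% CO2, then infected at 50–100 PFU/well. Unadsorbed virus removed. Overlay of DMEM with 1% inactivated FCS and 0.75% methylcellulose, with or without serial compound dilutions. After 3 days at 37 °C, fixed and stained with crystal violet in PBS/50% ethanol; plaques counted. EC50 is the concentration reducing plaque number by 50%.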

Human alphaherpesvirus 1 = assay: Antiviral activity against HSV1 infected in Vero-76 cells after 3 days by plaque reduction assay; assay type: functional, organism-based; conditions: Human alphaherpesvirus 1, Vero 76, 72 h
[3] = Cytotoxicity against hamster BHK21 cells assessed as reduction in cell viability after 48 to 96 hrs by MTT assay; assay type: cell-based, Mesocricetus auratus, BHK-21
Procedure, shortened: (§3)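 Mock-infected cells in maintenance medium, MDBK at 6 × 10^5 and BHK at 1 × 10^6 cells/mL initial density, with or without serial compound dilutions. Run in parallel with antiviral assays. Viability by MTT after 48–96 h at 37 °C, 5% CO2. CC50 = concentration reducing viability 50%.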

[4] = Cytotoxicity against MDBK cells after 48 to 96 hrs by MTT assay; assay type: cell-based, Bos taurus; conditions: cattle; procedure, shortened: as §3
Poliovirus 1 = assay: Antiviral activity against Human poliovirus 1 strain Sabin after 2 days by plaque reduction assay; assay type: functional; conditions: for EC50: Enterovirus C, 48 h
MT4 = assay: (§4) Cytotoxicity against human MT4 cells after 96 hrs by MTT assay; assay type: cell-based; conditions: mt4, 96 h
Procedure, shortened: (§5)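 Exponentially growing mock-infected MT-4 seeded at 1 × 10^5 cells/mL in RPMI-1640 with 10% FCS, penicillin and streptomycin. Incubated with or without serial compound dilutions at 37 °C, 5% CO2. Viability by MTT after 96 h. CC50 = concentration reducing viability 50%.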

Yellow fever virus = assay: Antiviral activity against Yellow fever virus infected in BHK-21 cells assessed as inhibition of virus-induced cytopathicity after 3 to 4 days by MTT assay; assay type: functional, organism-based
[5] = tested on: Respiratory syncytial virus; assay: Antiviral activity against Respiratory syncytial virus A2 infected in Vero-76 cells after 5 days by plaque reduction assay; assay type: functional, organism-based; conditions: human respiratory syncytial virus, A2, Vero 76, 120 h
[6] = tested on: Mammalian orthoreovirus 1; assay: Antiviral activity against Reovirus-1 infected in BHK-21 cells assessed as inhibition of virus-induced cytopathicity after 3 to 4 days by MTT assay; assay type: functional, organism-based; conditions: Mammalian orthoreovirus 1, BHK-21
Procedure, shortened: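 BHK-21 cells seeded at 5 × 10^4 cells/well, grown overnight to confluent monolayers at 37 °C in 5% CO2, then infected at m.o.i. 0.01 in serum-free medium. One hour later, MEM Earle's with 1% final inactivated FCS added, with or without serial compound dilutions. Viability read by MTT after 3–4 days at 37 °C. EC50 is the concentration giving 50% protection from cytopathogenicity.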

[7] = as §4; assay type: cell-based; conditions: MT4 cells; procedure, shortened: as §5
Vaccinia virus = assay: Antiviral activity against Vaccinia virus after 3 days by plaque reduction assay; assay type: functional, organism-based; conditions: Orthopoxvirus vaccinia
[8] = tested on: Human immunodeficiency virus 1; assay: Antiviral activity against HIV1 infected in human MT4 cells assessed as inhibition of virus-induced cytopathicity after 4 days by MTT assay; assay type: functional, organism-based
[9] = tested on: Vesicular stomatitis virus; assay: Antiviral activity against Vesicular stomatitis virus after 2 days by plaque reduction assay; assay type: functional, organism-based
Vero = assay: as §1; assay type: cell-based; conditions: chlorocebus sabaeus, vero; procedure, shortened: as §2

SMILES: NC(=O)c1ncn([C@@H]2O[C@H](CO)[C@@H](O)[C@H]2O)n1 [RIBAVIRIN]
- CC50 [1]: > 100 µM
- EC50 [2]: 7 µM
- EC50 (Coxsackievirus B2): > 100 µM
- EC50 (Human alphaherpesvirus 1): > 100 µM
- CC50 ([3]; BHK21 cells): > 100 µM
- CC50 ([4]; MDBK cells): > 100 µM
- EC50 (Poliovirus 1): > 100 µM
- CC50 (MT4): 31 µM
- EC50 (Yellow fever virus): > 100 µM
- EC50 [5]: 7 µM
- EC50 [6]: > 100 µM

SMILES: C[C@@]1(O)[C@H](O)[C@@H](CO)O[C@H]1n1cnc2c(=O)[nH]c(N)nc21 [2'-B-METHYL-GUANOSINE]
- CC50 [1]: > 100 µM
- EC50 (Human alphaherpesvirus 1): > 100 µM
- CC50 ([3]; bhk-21): 90 µM
- CC50 ([4]; MDBK cells): > 100 µM
- EC50 (Poliovirus 1): > 100 µM
- CC50 at 96 h [7]: > 100 µM
- EC50 (Yellow fever virus): 1.8 µM
- EC50 [5]: > 100 µM
- EC50 [6]: 2.4 µM

SMILES: CN(C)CCCN(/N=N/c1ccccc1)c1cccc(C(F)(F)F)c1
- CC50 [1]: 20 µM
- Activity (Vaccinia virus): inactive
- EC50 [2]: > 38 µM
- EC50 (Coxsackievirus B2): ≥ 20 µM
- EC50 (Human alphaherpesvirus 1): 14 µM
- CC50 ([3]; BHK21 cells): 49 µM
- CC50 ([4]; MDBK cells): 38 µM
- inhibition [8]: inactive
- EC50 (Poliovirus 1): > 20 µM
- Activity [9]: inactive
- CC50 at 96 h [7]: 14 µM
- EC50 (Yellow fever virus): ≥ 49 µM
- EC50 [5]: > 20 µM
- EC50 [6]: > 49 µM

SMILES: Fc1ccc(/N=N/c2ccc(NC[C@@H]3CCCN4CCCC[C@H]34)c3c2CCCC3)c(F)c1
- CC50 (Vero): 15 µM
- Activity (Vaccinia virus): inactive
- EC50 [2]: > 11 µM
- EC50 (Coxsackievirus B2): > 15 µM
- EC50 (Human alphaherpesvirus 1): > 15 µM
- CC50 ([3]; bhk-21): 9 µM
- CC50 ([4]; mdbk): 11 µM
- inhibition [8]: inactive
- Activity (Poliovirus 1): inactive
- Activity [9]: inactive
- CC50 (MT4): 51 µM
- EC50 (Yellow fever virus): > 9 µM
- EC50 [5]: > 15 µM
- EC50 [6]: > 9 µM

SMILES: FC(F)(F)c1cccc(N(C[C@@H]2CCCN3CCCC[C@H]23)/N=N/c2ccccc2)c1
- CC50 (Vero): 75 µM
- Activity (Vaccinia virus): inactive
- EC50 [2]: > 22 µM
- EC50 (Coxsackievirus B2): > 75 µM
- EC50 (Human alphaherpesvirus 1): > 75 µM
- CC50 ([3]; bhk-21): 40 µM
- CC50 ([4]; mdbk): 22 µM
- inhibition [8]: inactive
- EC50 (Poliovirus 1): > 75 µM
- Activity [9]: inactive
- CC50 (MT4): 17 µM
- EC50 (Yellow fever virus): 23 µM
- EC50 [5]: > 75 µM
- EC50 [6]: > 40 µM

SMILES: CN(C)CCCN(/N=N/c1c(F)cccc1F)c1ccccc1
- CC50 (Vero): 25 µM
- Activity (Vaccinia virus): inactive
- EC50 [2]: > 45 µM
- EC50 (Coxsackievirus B2): 9 µM
- EC50 (Human alphaherpesvirus 1): 12 µM
- CC50 ([3]; bhk-21): 52 µM
- CC50 ([4]; mdbk): 45 µM
- inhibition [8]: inactive
- EC50 (Poliovirus 1): > 25 µM
- Activity [9]: inactive
- CC50 (MT4): 23 µM
- EC50 (Yellow fever virus): 20 µM
- EC50 [5]: ≥ 25 µM
- EC50 [6]: > 52 µM

SMILES: CN(C)CCCN(/N=N/c1cc(F)ccc1F)c1ccccc1
- CC50 (Vero): 7 µM
- Activity (Vaccinia virus): inactive
- EC50 [2]: > 25 µM
- EC50 (Coxsackievirus B2): > 7 µM
- EC50 (Human alphaherpesvirus 1): > 7 µM
- CC50 ([3]; bhk-21): 25 µM
- CC50 ([4]; mdbk): 25 µM
- inhibition [8]: inactive
- EC50 (Poliovirus 1): > 7 µM
- Activity [9]: inactive
- CC50 (MT4): 13 µM
- EC50 (Yellow fever virus): > 25 µM
- EC50 [5]: > 7 µM
- EC50 [6]: > 25 µM

SMILES: CN(C)CCCN(/N=N/c1cc(F)ccc1F)c1cccc(C(F)(F)F)c1
- CC50 (Vero): 30 µM
- Activity (Vaccinia virus): inactive
- EC50 [2]: 90 µM
- EC50 (Coxsackievirus B2): > 30 µM
- EC50 (Human alphaherpesvirus 1): > 30 µM
- CC50 ([3]; bhk-21): 54 µM
- CC50 ([4]; mdbk): > 100 µM
- inhibition [8]: inactive
- EC50 (Poliovirus 1): > 30 µM
- Activity [9]: inactive
- CC50 (MT4): 16 µM
- EC50 (Yellow fever virus): > 54 µM
- EC50 [5]: > 30 µM
- EC50 [6]: > 54 µM

SMILES: Fc1ccc(F)c(/N=N/c2ccc(NC[C@@H]3CCCN4CCCC[C@H]34)c3c2CCCC3)c1
- CC50 (Vero): 80 µM
- Activity (Vaccinia virus): inactive
- EC50 [2]: > 64 µM
- EC50 (Coxsackievirus B2): > 80 µM
- EC50 (Human alphaherpesvirus 1): > 80 µM
- CC50 ([3]; bhk-21): 38 µM
- CC50 ([4]; mdbk): 64 µM
- inhibition [8]: inactive
- Activity (Poliovirus 1): inactive
- Activity [9]: inactive
- CC50 (MT4): 40 µM
- EC50 (Yellow fever virus): > 38 µM
- EC50 [5]: > 80 µM
- EC50 [6]: > 38 µM

SMILES: Nc1nc2c(ncn2COCCO)c(=O)[nH]1 [ACYCLOVIR]
- CC50 [1]: > 100 µM
- EC50 [2]: > 100 µM
- EC50 (Coxsackievirus B2): > 100 µM
- CC50 ([3]; BHK21 cells): > 100 µM
- CC50 ([4]; MDBK cells): > 100 µM
- EC50 (Poliovirus 1): > 100 µM
- CC50 at 96 h [7]: > 100 µM
- EC50 (Yellow fever virus): > 100 µM
- EC50 [5]: > 100 µM
- EC50 [6]: > 100 µM
